According to PubChem BioAssay AID623869 (Vanderbilt High Throughput Screening Facility, 2012):
Out of some 2,100 compounds screened, about 75 (4%) were called active.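 How the source made its calls: active means calcium fluorescence trace judged by eye to show a response, as agonist, enhancer of the glutamate response, or inhibitor; inactive means trace judged by eye to show no response.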 This excerpt belongs to a sample that is enriched for actives.

biological target: Metabotropic glutamate receptor 8 (Rattus norvegicus) (UniProt P70579); test: mGlu8-mediated intracellular calcium response modulators – cell-based, HEK293 rmGlu8, Gqi9 chimera, Fluo-4 calcium, counter-screen for GIRK activator project, confirmation (AID 623869); settings: HEK293 rmGlu8/Gqi9 calcium flux, Fluo-4 fluorescence; glutamate at EC20 added after compound
Sequence (P70579 whole entry, looked up): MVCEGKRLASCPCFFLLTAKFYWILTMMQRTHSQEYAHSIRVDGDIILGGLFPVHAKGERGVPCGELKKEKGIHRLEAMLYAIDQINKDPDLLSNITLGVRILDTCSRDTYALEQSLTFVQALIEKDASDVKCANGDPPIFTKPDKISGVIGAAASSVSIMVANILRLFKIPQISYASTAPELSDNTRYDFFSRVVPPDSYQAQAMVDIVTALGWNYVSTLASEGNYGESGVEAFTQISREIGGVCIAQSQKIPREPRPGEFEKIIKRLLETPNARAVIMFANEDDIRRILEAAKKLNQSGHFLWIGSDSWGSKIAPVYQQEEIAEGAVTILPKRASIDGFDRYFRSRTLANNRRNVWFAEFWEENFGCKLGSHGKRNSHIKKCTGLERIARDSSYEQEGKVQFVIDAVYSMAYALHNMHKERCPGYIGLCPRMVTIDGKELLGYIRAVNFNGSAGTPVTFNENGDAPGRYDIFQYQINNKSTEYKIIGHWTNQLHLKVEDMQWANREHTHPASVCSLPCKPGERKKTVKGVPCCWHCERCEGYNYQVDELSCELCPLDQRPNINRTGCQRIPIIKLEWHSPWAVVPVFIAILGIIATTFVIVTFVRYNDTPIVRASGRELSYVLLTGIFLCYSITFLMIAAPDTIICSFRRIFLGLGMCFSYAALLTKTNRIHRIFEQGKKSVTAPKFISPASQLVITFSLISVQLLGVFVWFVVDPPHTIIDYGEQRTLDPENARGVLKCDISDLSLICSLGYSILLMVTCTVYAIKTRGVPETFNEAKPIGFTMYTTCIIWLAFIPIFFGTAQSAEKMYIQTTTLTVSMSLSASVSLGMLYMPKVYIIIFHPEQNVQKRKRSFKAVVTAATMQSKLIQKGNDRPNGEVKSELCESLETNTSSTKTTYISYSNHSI
Summary of the method: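 System – HEK-293 cells stably expressing rat mGlu8, plus transient chimeric Gqi9 · Medium – HEPES-buffered HBSS, pH 7.4 · Also added – EC20 glutamate · Compound – one dose, 20 µM addition solution, 0.2% DMSO · Times – compound 4 min before glutamate, then 2 min recording · Measured by – Fluo-4 calcium fluorescence sampled at 1 Hz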

SMILES | outcome
COC(=O)c1ccc(NS(=O)(=O)c2ccc(SC)cc2)cc1 | inactive; 0
CC(c1ccc(Cl)cc1)n1c(-c2ccc3ccccc3n2)n[nH]c1=S (stereo unspecified) | inactive; 0
CC(C)Sc1nc2c(c(=O)[nH]1)C(c1cccs1)C1=C(CC(C)(C)CC1=O)N2 (stereo unspecified) | inactive; 0
Cc1ccc(NC(=O)CSC(N)=O)cc1Cl | inactive; 0
Cc1ccc(C)c(NC(=S)NNC(=O)c2csc(C(C)C)c2)c1 | inactive; 0
COc1ccc(-c2cc(C(F)(F)F)c3c(n2)sc2c(O)cc(=O)[nH]c23)c(OC)c1 | active; 2
O=C1NC(=O)/C(=C\c2ccccc2Oc2ccc(F)c(F)c2)S1 | inactive; 0
O=c1c2ccccc2nc(-c2cccc(Cl)c2)n1O | inactive; 0
COc1ccc2nc(N3C(=O)/C(=C/c4ccccc4)NC3=S)sc2c1 | inactive; 0
CSCSC1=C(C#N)C(c2ccccc2Cl)C(C(C)=O)=C(C)N1 (stereo unspecified) | inactive; 0
FC(F)(F)c1cccc(NC(=S)NCc2ccccc2)c1 | inactive; 4
COc1ccc(CN(CCC#N)C(=S)NC(=O)c2ccccc2)cc1 | inactive; 0
COc1ccccc1/C=C/C(=O)NC(=S)N(C)C1CCCCC1 | inactive; 0
Fc1ccc(/C=N/n2c(-c3cccs3)n[nH]c2=S)cc1 | inactive; 0
CCNC(=S)Nc1scc(-c2ccccc2)c1C(=O)OCC | inactive; 0
Cc1ccc(C(=O)NNC(=S)NC(=O)COc2ccccc2)cc1 | active; 1
CNC(=S)N/N=C1\C(=O)c2cccc3cccc1c23 | inactive; 0
Cc1ccc(C(=O)N/N=C(/CC(=O)c2cccs2)C(F)(F)F)cc1 | active; -1
Brc1ccccc1-c1nnc2sc(-c3ccc4c(c3)OCCO4)nn12 | inactive; 0
CCNC(=S)Nc1nc2c(cc1C(=O)OCC)CCCC2 | active; 2
CCn1c(SCC(N)=O)nc2sc3c(c2c1=O)CCCC3 | inactive; 0
O=C(NC(=S)Nc1ccccc1Cl)c1csnn1 | inactive; 0
Cc1cc([N+](=O)[O-])ccc1-c1ccc(C2Nc3ccccc3C(=O)N2O)o1 (stereo unspecified) | active; 2
Cn1c(=O)c2c(nc3sccn32)n(C)c1=O | inactive; 0

SMILES | outcome
Cc1[nH]n(-c2ccc(Cl)cc2)c(=O)c1/C=N/c1nnc(-c2ccccc2)s1 | inactive; 0
COc1ccccc1C(=O)NNC(=S)NC(=O)c1sc2ccccc2c1Cl | active; 1
O=C(c1cc2nc(-c3ccccc3)cc(-c3ccccc3)n2n1)N1CCN(C(=O)c2ccco2)CC1 | inactive; 0
Cc1ccc(CSc2ncnc3c2cnn3-c2ccc(C)cc2)cc1 | inactive; 0
C=CCNC(=S)Nc1sc2c(c1C(=O)OCC)CC(C)(CC)OC2 (stereo unspecified) | inactive; 0
O=C(NC(=S)N1CCc2ccccc21)c1ccccc1Br | inactive; 0
Oc1c(C=NCc2ccncc2)sc2ccccc12 | active; 2
COC(=O)C1=NN(C(=O)c2ccc(C)cc2)C(O)(c2ccc(Cl)cc2)C1 (stereo unspecified) | inactive; 4
CC(C)CNC(=S)Nc1ccc(Oc2ccccc2)cc1 | active; 2
CC1(C)Cc2c(sc3[nH]c(=S)n(Cc4ccco4)c(=O)c23)CO1 | inactive; 0
CSc1nc(-c2ccccc2)[nH]c(=S)c1C(C)=O | inactive; 0
Cc1ccc(-c2csc3nc[nH]c(=S)c23)cc1C | inactive; 0
CC(C)C1Cc2c(sc3[nH]c(=S)n(Cc4ccccc4)c(=O)c23)CO1 (stereo unspecified) | inactive; 0
CC12CC3CC(C)(C1)CC(C(=O)NC(=S)N1CCCCC1)(C3)C2 | inactive; 0
COC(=O)c1ccccc1NC(=O)Nc1cnccn1 | inactive; 0
CCCN(CCC)C(=S)NC(=O)c1ccc(Cl)cc1Cl | inactive; 0
Cc1cc(C)n(-c2nnc(C)n2/N=C/c2ccccc2OCc2ccccc2Cl)n1 | inactive; 0
O=C1NC(=S)/C(=C\c2ccc(-c3ccccc3Cl)o2)S1 | inactive; 3
O=C(Nc1nncs1)c1ccccc1NS(=O)(=O)c1cccs1 | inactive; 0
Cc1ccc(C(=O)Nc2nc(-c3ccccc3)c(-c3ccccc3)o2)cc1 | inactive; 0
CCOc1ccc(-c2nnc(NC(=O)c3ccc(OCC(C)C)c(OC)c3)o2)cc1 | inactive; 0
Cc1ccccc1C(=O)NNC(=S)NC(=O)c1ccccc1 | active; 1
O=C(NC(=S)Nc1ccccn1)c1ccco1 | inactive; 0
COC(=O)c1sccc1NC(=O)CSc1ccccc1NS(=O)(=O)c1cc(Cl)ccc1Cl | inactive; 0

SMILES | outcome
O=c1c2cc(Br)ccc2nc(-c2cccc(C(F)(F)F)c2)n1O | active; 1
COc1ccc(/C=C2\SC(=O)NC2=S)cc1OC | active; 2
CCOC(=O)c1sc(NC(=S)NC(=O)c2ccco2)nc1C | inactive; 0
CCOC(=O)C1=C(C)Nc2nnnn2C1c1ccccc1Cl (stereo unspecified) | inactive; 0
COc1ccc(/C=N\NC(=S)SCN2C(=O)C3CCC(C)(C2=O)C3(C)C)cc1 (stereo unspecified) | inactive; 0
COc1ccccc1C1=Nn2c(nnc2C2CCCCC2)SC1 | inactive; 0
Cc1cc(C)c2nc(SCC(=O)NCCC3=CCCCC3)cc(C)c2c1 | inactive; 0
COC(=O)c1ccccc1NC(=S)NC(=O)c1ccc(C)cc1 | inactive; 0
O=C(NC(=S)Nc1ccc(N2CCCCC2)cc1)c1ccco1 | inactive; 0
COc1ccc2nc(/N=C/c3c(C)[nH]n(-c4ccc(C)cc4C)c3=O)sc2c1 | inactive; 2
O=C(NCc1ccccc1)c1ccc2c(=O)n(CCCN3CCCC3=O)c(=S)[nH]c2c1 | active; -1
Cn1c(N2CCCC2)nc2c1c(=O)n(Cc1ccc(Cl)cc1)c(=O)n2C | active; 2
O=C(C1CCN(S(=O)(=O)c2cccc3cccnc23)CC1)N1CC=C(c2ccccc2)CC1 | inactive; 0
Cc1ccc2c(Cl)cc(Cl)c(OCC(=O)NCc3ccco3)c2n1 | inactive; 0
COC(=O)c1c(NS(=O)(=O)c2cccs2)sc2c1CCCC2 | inactive; 0
CC(=O)Nc1ccc(SCC(=O)c2cc(C)n(-c3ccccc3F)c2C)cc1 | active; 2
COC(=O)c1ccc(-n2c(C)cc(C(=O)CSc3ccc(NC(C)=O)cc3)c2C)cc1 | active; 2
CC12CCC(C(=O)N(CSC(=S)N/N=C\c3ccccc3)C1=O)C2(C)C (stereo unspecified) | inactive; 0
COc1ccc(CCNC(=O)CSc2nnc(-c3ccc(F)cc3)c3ccccc23)cc1OC | inactive; 0
O=C(N/N=C\c1ccc(Cl)s1)c1cccs1 | inactive; 0
Cc1ccc(C(=O)CC(=O)c2cc(Cl)ccc2O)cc1 | inactive; 0
O=C(NC(Nc1nc2ccc([N+](=O)[O-])cc2s1)(C(F)(F)F)C(F)(F)F)c1ccccc1Cl | active; -1
FC(F)(F)c1cccc(NC(=S)NC2CCCC2)c1 | active; -1
c1ccc(Cc2nnc(-c3ccccc3)o2)cc1 | active; -1

SMILES | outcome
O=C(Nc1nnc(-c2ccc3c(c2)CCCC3)o1)c1ccccc1 | inactive; 4
COC(=O)c1ccc(NC(=S)NC(=O)c2c(Cl)cnn2C)cc1 | inactive; 0
Cc1ccc(C(=O)NNC(=S)NC(=O)c2ccc(Cl)cc2)cc1 | inactive; 4
CCOC(=O)c1ccccc1NC(=O)CSc1nnc(Cc2cccn2C)n1-c1ccc(C)cc1 | inactive; 0
CCc1nc(SCC(=O)N2CC(=O)Nc3ccccc32)c2c(C)c(C)sc2n1 | inactive; 0
O=C(NC(=S)N(CCCCO)C1CCCCC1)c1sc2ccccc2c1Cl | inactive; 0
Cc1[nH]n2c(=O)cc(C(C)(C)C)nc2c1-c1ccccc1 | inactive; 0
Cc1cccc(OCC(=O)Nc2ccccc2N2CCN(C(=O)C(C)C)CC2)c1C | inactive; 0
C=CCn1c(=S)[nH]c2ccccc2c1=O | inactive; 0
CC(Nc1ccc(Br)cn1)c1cc(Cl)ccc1O (stereo unspecified) | inactive; 0
CCCn1c(=O)c2ccccc2n2c(SCC(=O)N3CCc4ccccc4C3)nnc12 | inactive; 0
COc1ccc(C(=O)NC(=S)N(Cc2ccccc2)Cc2ccccc2)cc1 | inactive; 0
COC(=O)CSc1nc2ncccc2[nH]1 | inactive; 0
Cc1cccc(N2C(=O)CS/C2=N\NC(=O)c2ccc(Cl)cc2)c1C | active; 2
Cc1ccc(NC(=S)NNc2ncc(C(F)(F)F)cc2Cl)c(C)c1 | inactive; 0
Cc1ccccc1C(=O)NC(=S)NCCc1ccccc1 | active; -1
CC(=O)c1c(C)[nH]c(C(=O)CSc2ncnc3sc(-c4ccccc4)cc23)c1C | inactive; 0
COc1ccc(NC(=O)C(=O)NNC(=O)c2cccs2)c(OC)c1 | inactive; 0
S=C(Nc1ccccc1Cl)Nc1ccc(Cl)cc1Cl | inactive; 0
CCC(=O)n1nc(-c2cccnc2)nc1NCc1ccc(OC)cc1 | inactive; 0
c1csc(CCNc2ncnc3sc4c(c23)CCC4)c1 | inactive; 0
CCCCn1c(=S)[nH]c2c(oc3ccc(Cl)cc32)c1=O | inactive; 0
CC(C)(C)NC(=O)C(c1ccncc1)N(C(=O)c1csnn1)c1ccccc1 (stereo unspecified) | active; -1
COc1ccc2nc(/N=C/c3c(C)[nH]n(-c4ccc(C)cc4)c3=O)sc2c1 | inactive; 0

SMILES | outcome
Cc1sc2ncnc(SCc3ccco3)c2c1C | inactive; 0
CCc1ccc(Nc2nc3ccccc3c(=O)s2)cc1 | inactive; 0
O=C1OCCC1Sc1nc2cc(Cl)ccc2n1Cc1ccccc1 (stereo unspecified) | active; 2
O=C(O)c1ccccc1C(=O)Nc1ccc(-c2csc(-c3ccccc3)n2)cc1 | active; 1
CNc1nc(Cl)nc(NC(C)(C)C)n1 | active; 2
Cc1cccc(NC(=S)NNC(=O)c2csc3c2CCCC3)c1 | inactive; 0
CC(C)NC(=S)NC(=O)c1ccc(Cl)cc1Cl | inactive; 0
O=c1c2ccccc2[nH]c(=S)n1CCN1CCN(Cc2ccccc2)CC1 | inactive; 0
O=C(c1cc(-c2ccccc2)on1)N1CCCC1 | inactive; 0
Cc1ccc(C)c(NC(=S)NNC(=O)c2cc3c(s2)CCC(C)C3)c1 (stereo unspecified) | inactive; 0
Cc1ccc(-c2csc3ncnc(N4CCN(C(=O)c5ccccc5)CC4)c23)cc1 | inactive; 0
COC(=O)C(C)N(C(=O)c1cccc2ccccc12)c1c(C)cccc1C (stereo unspecified) | inactive; 0
CC(Oc1ccc(Cl)cc1Cl)C(=O)NC(=S)N1CCc2ccccc21 (stereo unspecified) | inactive; 0
COc1cc(-c2nnc(CSc3nc4ccccc4s3)o2)cc(OC)c1OC | inactive; 0
Cc1ccccc1C(=O)NNC(=O)C(=O)Nc1cccc(Cl)c1C | inactive; 0
COc1ccc(-c2nnc(CSc3nc4ccccc4c(=O)n3C)o2)cc1OC | active; 2
O=C1NC(=S)S/C1=C\c1ccc(SCc2ccccc2)o1 | inactive; 0
CCOc1ccc(-c2nc(-c3ccncc3)no2)cc1OCC | inactive; 0
Cc1cc(NC(=O)c2c(F)cccc2Cl)n(-c2nc3ccccc3[nH]2)n1 | inactive; 0
O=C(NC(=S)N1CCN(c2ccc([N+](=O)[O-])cc2)CC1)c1ccc(F)cc1 | inactive; 0
